pIC50: −log10 of the molar value.
How the values were obtained:
[1] = Antitumor activity against human KB3 cells after 96 hrs by MTT assay; type: functional, cell-based; conditions: KB3, 96 h
Method in brief: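 Human KB-3 carcinoma cells exposed to increasing compound concentrations; viability read by MTT colorimetric assay after 96 h. Values are means of triplicate assays, expressed relative to untreated controls.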

SNB-75 = assay: Growth inhibition of human SNB75 cells at 10 uM after 96 hrs by MTT assay; type: functional; design: scale not given: the % may be the effect or the level left
A549 = assay: Growth inhibition of human A549 cells at 10 uM after 96 hrs by MTT assay; type: functional; design: scale not given: the % may be the effect or the level left
SN12C = assay: Growth inhibition of human SN12C cells at 10 uM after 96 hrs by MTT assay; type: functional; design: scale not given: the % may be the effect or the level left
HCT-116 = assay: Growth inhibition of human HCT116 cells at 10 uM after 96 hrs by MTT assay; type: functional; design: scale not given: the % may be the effect or the level left
MDA-MB-435 = assay: Growth inhibition of human MDA-MB-435 cells at 10 uM after 96 hrs by MTT assay; type: functional; design: scale not given: the % may be the effect or the level left
A498 = assay: Growth inhibition of human A498 cells at 10 uM after 96 hrs by MTT assay; type: functional; design: scale not given: the % may be the effect or the level left
SW-620 = assay: Growth inhibition of human SW620 cells at 10 uM after 96 hrs by MTT assay; type: functional; design: scale not given: the % may be the effect or the level left
HT-29 = assay: Growth inhibition of human HT-29 cells at 10 uM after 96 hrs by MTT assay; type: functional; design: scale not given: the % may be the effect or the level left
SNB-19 = assay: Growth inhibition of human SNB19 cells at 10 uM after 96 hrs by MTT assay; type: functional; design: scale not given: the % may be the effect or the level left
NCI/ADR-RES = assay: Growth inhibition of human NCI/ADR-RES cells at 10 uM after 96 hrs by MTT assay; type: functional; design: scale not given: the % may be the effect or the level left
[2] = Growth inhibition of human Hs 578T cells at 10 uM after 96 hrs by MTT assay; type: functional; design: scale not given: the % may be the effect or the level left
SF-295 = assay: Growth inhibition of human SF295 cells at 10 uM after 96 hrs by MTT assay; type: functional; design: scale not given: the % may be the effect or the level left
SF-539 = assay: Growth inhibition of human SF539 cells at 10 uM after 96 hrs by MTT assay; type: functional; design: scale not given: the % may be the effect or the level left
UACC-62 = assay: Growth inhibition of human UACC62 cells at 10 uM after 96 hrs by MTT assay; type: functional; design: scale not given: the % may be the effect or the level left
K562 = assay: Growth inhibition of human K562 cells at 10 uM after 96 hrs by MTT assay; type: functional; design: scale not given: the % may be the effect or the level left
T47D = assay: Growth inhibition of human T47D cells at 10 uM after 96 hrs by MTT assay; type: functional; design: scale not given: the % may be the effect or the level left
TK-10 = assay: Growth inhibition of human TK10 cells at 10 uM after 96 hrs by MTT assay; type: functional; design: scale not given: the % may be the effect or the level left
Malme-3M = assay: Growth inhibition of human MALME-3M cells at 10 uM after 96 hrs by MTT assay; type: functional; design: scale not given: the % may be the effect or the level left
ACHN = assay: Growth inhibition of human ACHN cells at 10 uM after 96 hrs by MTT assay; type: functional; design: scale not given: the % may be the effect or the level left
RXF 393 = assay: Growth inhibition of human RXF393 cells at 10 uM after 96 hrs by MTT assay; type: functional; design: scale not given: the % may be the effect or the level left
SK-MEL-2 = assay: Growth inhibition of human SK-MEL-2 cells at 10 uM after 96 hrs by MTT assay; type: functional; design: scale not given: the % may be the effect or the level left
PC-3 = assay: Growth inhibition of human PC3 cells at 10 uM after 96 hrs by MTT assay; type: functional; design: scale not given: the % may be the effect or the level left
LOX IMVI = assay: Growth inhibition of human LOXIMVI cells at 10 uM after 96 hrs by MTT assay; type: functional; design: scale not given: the % may be the effect or the level left
MOLT-4 = assay: Growth inhibition of human MOLT4 cells at 10 uM after 96 hrs by MTT assay; type: functional; design: scale not given: the % may be the effect or the level left
HOP-92 = assay: Growth inhibition of human HOP92 cells at 10 uM after 96 hrs by MTT assay; type: functional; design: scale not given: the % may be the effect or the level left
786-0 = assay: Growth inhibition of human 786-0 cells at 10 uM after 96 hrs by MTT assay; type: functional; design: scale not given: the % may be the effect or the level left
IGROV-1 = assay: Growth inhibition of human IGROV1 cells at 10 uM after 96 hrs by MTT assay; type: functional; design: scale not given: the % may be the effect or the level left
M14 = assay: Growth inhibition of human M14 cells at 10 uM after 96 hrs by MTT assay; type: functional; design: scale not given: the % may be the effect or the level left
SK-MEL-5 = assay: Growth inhibition of human SK-MEL-5 cells at 10 uM after 96 hrs by MTT assay; type: functional; design: scale not given: the % may be the effect or the level left
SF-268 = assay: Growth inhibition of human SF268 cells at 10 uM after 96 hrs by MTT assay; type: functional; design: scale not given: the % may be the effect or the level left
HCC 2998 = assay: Growth inhibition of human HCC2998 cells at 10 uM after 96 hrs by MTT assay; type: functional; design: scale not given: the % may be the effect or the level left
DU-145 = assay: Growth inhibition of human DU145 cells at 10 uM after 96 hrs by MTT assay; type: functional; design: scale not given: the % may be the effect or the level left
KM12 = assay: Growth inhibition of human KM12 cells at 10 uM after 96 hrs by MTT assay; type: functional; design: scale not given: the % may be the effect or the level left
OVCAR-5 = assay: Growth inhibition of human OVCAR5 cells at 10 uM after 96 hrs by MTT assay; type: functional; design: scale not given: the % may be the effect or the level left
NCI-H23 = assay: Growth inhibition of human NCI-H23 cells at 10 uM after 96 hrs by MTT assay; type: functional; design: scale not given: the % may be the effect or the level left
NCI-H460 = assay: Growth inhibition of human NCI-H460 cells at 10 uM after 96 hrs by MTT assay; type: functional; design: scale not given: the % may be the effect or the level left
OVCAR-3 = assay: Growth inhibition of human OVCAR-3 cells at 10 uM after 96 hrs by MTT assay; type: functional; design: scale not given: the % may be the effect or the level left
CCRF-CEM = assay: Growth inhibition of human CCRF-CEM cells at 10 uM after 96 hrs by MTT assay; type: functional; design: scale not given: the % may be the effect or the level left
HCT-15 = assay: Growth inhibition of human HCT15 cells at 10 uM after 96 hrs by MTT assay; type: functional; design: scale not given: the % may be the effect or the level left
HOP-62 = assay: Growth inhibition of human HOP62 cells at 10 uM after 96 hrs by MTT assay; type: functional; design: scale not given: the % may be the effect or the level left
SK-MEL-28 = assay: Growth inhibition of human SK-MEL-28 cells at 10 uM after 96 hrs by MTT assay; type: functional; design: scale not given: the % may be the effect or the level left
MDA-MB-468 = assay: Growth inhibition of human MDA-MB-468 cells at 10 uM after 96 hrs by MTT assay; type: functional; design: scale not given: the % may be the effect or the level left
OVCAR-4 = assay: Growth inhibition of human OVCAR4 cells at 10 uM after 96 hrs by MTT assay; type: functional; design: scale not given: the % may be the effect or the level left
UACC-257 = assay: Growth inhibition of human UACC257 cells at 10 uM after 96 hrs by MTT assay; type: functional; design: scale not given: the % may be the effect or the level left
MCF7 = assay: Growth inhibition of human MCF7 cells at 10 uM after 96 hrs by MTT assay; type: functional; design: scale not given: the % may be the effect or the level left
SR = assay: Growth inhibition of human SR cells at 10 uM after 96 hrs by MTT assay; type: functional; design: scale not given: the % may be the effect or the level left
MDA-MB-231 = assay: Growth inhibition of human MDA-MB-231 cells at 10 uM after 96 hrs by MTT assay; type: functional; design: scale not given: the % may be the effect or the level left
COLO 205 = assay: Growth inhibition of human COLO205 cells at 10 uM after 96 hrs by MTT assay; type: functional; design: scale not given: the % may be the effect or the level left
SK-OV-3 = assay: Growth inhibition of human SKOV3 cells at 10 uM after 96 hrs by MTT assay; type: functional; design: scale not given: the % may be the effect or the level left
NCI-H522 = assay: Growth inhibition of human NCI-H522 cells at 10 uM after 96 hrs by MTT assay; type: functional; design: scale not given: the % may be the effect or the level left
OVCAR-8 = assay: Growth inhibition of human OVCAR8 cells at 10 uM after 96 hrs by MTT assay; type: functional; design: scale not given: the % may be the effect or the level left
NCI-H322M = assay: Growth inhibition of human NCI-H322M cells at 10 uM after 96 hrs by MTT assay; type: functional; design: scale not given: the % may be the effect or the level left
U-251 = assay: Growth inhibition of human U251 cells at 10 uM after 96 hrs by MTT assay; type: functional; design: scale not given: the % may be the effect or the level left
UO-31 = assay: Growth inhibition of human UO31 cells at 10 uM after 96 hrs by MTT assay; type: functional; design: scale not given: the % may be the effect or the level left
EKVX = assay: Growth inhibition of human EKVX cells at 10 uM after 96 hrs by MTT assay; type: functional; design: scale not given: the % may be the effect or the level left
HL-60(TB) = assay: Growth inhibition of human HL-60(TB) cells at 10 uM after 96 hrs by MTT assay; type: functional; design: scale not given: the % may be the effect or the level left
NCI-H226 = assay: Growth inhibition of human NCI-H226 cells at 10 uM after 96 hrs by MTT assay; type: functional; design: scale not given: the % may be the effect or the level left
[3] = Growth inhibition of human RPMI8266 cells at 10 uM after 96 hrs by MTT assay; type: functional; design: scale not given: the % may be the effect or the level left
BT-549 = assay: Growth inhibition of human BT549 cells at 10 uM after 96 hrs by MTT assay; type: functional; design: scale not given: the % may be the effect or the level left

Work on `C=C(C)[C@H]1CC=C(C)[C@@]2(O)[C@@H]1[C@H](c1cccc3ccccc13)O[C@@H]2C(=O)OC` yielded a pIC50 [1] of 5.00.

Work on `C=C(C)[C@H]1CC(=O)C(C)=C2[C@@H](C(=O)OCC)O[C@@H](c3cccc(Br)c3)[C@@H]21` yielded a pIC50 [1] of 4.52.

`C=C(C)[C@H]1CC=C(C)C2=CO[C@@H](c3cccc4ccccc34)[C@@H]21` gave a pIC50 [1] of less than 4.00.

With `C=C(C)[C@H]1CC(=O)C(C)=C2[C@@H](C(=O)OCC)O[C@@H](c3ccc(Cl)cc3Cl)[C@@H]21` the Activity (SNB-75) was 50.59%, the Activity (A549) was 41.04% and the Activity (SN12C) was 94.13%. For the same compound, the Activity (HCT-116) was 42.99%, the Activity (MDA-MB-435) was 48.5% and the Activity (A498) was 82.29%. For the same compound, the Activity (SW-620) was 72.54%, the Activity (HT-29) was 66.3% and the Activity (SNB-19) was 89.23%. The Activity (NCI/ADR-RES) was 74.31%, the Activity [2] was 78.32% and the Activity (SF-295) was 88.75%. The Activity (SF-539) was 76.69%, the Activity (UACC-62) was 45.44% and the Activity (K562) was 25.32%. For the same compound, the Activity (T47D) was 40.94%, the Activity (TK-10) was 98.26% and the Activity (Malme-3M) was 84.13%. For the same compound, the Activity (ACHN) was 89.8%, the Activity (RXF 393) was 69.05% and the Activity (SK-MEL-2) was 39.43%. It also gave an Activity (PC-3) of 44.34%, an Activity (LOX IMVI) of 66.98% and an Activity (MOLT-4) of 17.98%. It also gave an Activity (HOP-92) of 49.8%, an Activity (786-0) of 84.02% and an Activity (IGROV-1) of 80.84%. For the same compound, the Activity (M14) was 78.49%, the Activity (SK-MEL-5) was 52.4% and the Activity (SF-268) was 78.47%. It also gave an Activity (HCC 2998) of 107.11%, an Activity (DU-145) of 83.07% and an Activity (KM12) of 63.13%. For the same compound, the Activity (OVCAR-5) was 119.16%, the Activity (NCI-H23) was 65.8% and the Activity (NCI-H460) was 58.73%. For the same compound, the Activity (OVCAR-3) was 72.74%, the Activity (CCRF-CEM) was 19.48% and the Activity (HCT-15) was 71.15%. The Activity (HOP-62) was 84.64%, the Activity (SK-MEL-28) was 98.82% and the Activity (MDA-MB-468) was 13.57%. It also gave an Activity (OVCAR-4) of 65.97%, an Activity (UACC-257) of 51.65% and an Activity (MCF7) of 62.06%. It also gave an Activity (SR) of 12.69%, an Activity (MDA-MB-231) of 76.61% and an Activity (COLO 205) of 94.54%. It also gave an Activity (SK-OV-3) of 103.67%, an Activity (NCI-H522) of 9.23% and an Activity (OVCAR-8) of 81.47%. The Activity (NCI-H322M) was 92.62%, the Activity (U-251) was 53.44% and the Activity (UO-31) was 121.05%. For the same compound, the Activity (EKVX) was 69.98%, the Activity (HL-60(TB)) was -31.34% and the Activity (NCI-H226) was 81.04%. It also gave an Activity [3] of -4.6%, a pIC50 [1] of 5.52 and an Activity (BT-549) of 41.32%.
